Source: ChEMBL document CHEMBL5150051, “Identification and Characterization of a Novel Indoleamine 2,3-Dioxygenase 1 Protein Degrader for Glioblastoma” (J Med Chem, 2022)

Each compound was assayed against Protein cereblon/Indoleamine 2,3-dioxygenase 1 (Homo sapiens, UniProt P14902+Q96SW2) (assay: Protac activity at IDO1/CRBN in IFNgamma-stimulated human U87 cells assessed as IDO1 degradation at 10 uM measured after 24 hrs by Western blotting analysis relative to control).
Format: cell-based
Procedure, shortened: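 U87 GBM cells primed with human IFNγ 50 ng/mL for 24 h, then exposed to PROTAC at 10 μM for 24 h. Lysates run on western blot; IDO1 bands quantified by densitometry and expressed as percent of normalized IDO1 protein level.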

Protein cereblon/Indoleamine 2,3-dioxygenase 1, sequence (P14902 whole entry, looked up): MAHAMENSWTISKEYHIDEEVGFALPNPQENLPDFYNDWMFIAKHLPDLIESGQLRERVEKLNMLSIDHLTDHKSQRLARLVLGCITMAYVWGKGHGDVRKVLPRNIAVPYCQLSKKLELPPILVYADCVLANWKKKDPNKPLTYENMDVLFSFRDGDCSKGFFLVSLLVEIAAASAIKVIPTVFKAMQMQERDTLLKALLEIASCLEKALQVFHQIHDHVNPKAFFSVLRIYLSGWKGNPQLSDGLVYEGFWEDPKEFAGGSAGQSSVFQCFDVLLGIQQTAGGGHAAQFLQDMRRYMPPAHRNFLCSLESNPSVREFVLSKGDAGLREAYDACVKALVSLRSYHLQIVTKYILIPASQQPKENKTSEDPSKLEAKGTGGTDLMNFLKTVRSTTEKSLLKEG
Protein cereblon/Indoleamine 2,3-dioxygenase 1, sequence (Q96SW2 whole entry, looked up): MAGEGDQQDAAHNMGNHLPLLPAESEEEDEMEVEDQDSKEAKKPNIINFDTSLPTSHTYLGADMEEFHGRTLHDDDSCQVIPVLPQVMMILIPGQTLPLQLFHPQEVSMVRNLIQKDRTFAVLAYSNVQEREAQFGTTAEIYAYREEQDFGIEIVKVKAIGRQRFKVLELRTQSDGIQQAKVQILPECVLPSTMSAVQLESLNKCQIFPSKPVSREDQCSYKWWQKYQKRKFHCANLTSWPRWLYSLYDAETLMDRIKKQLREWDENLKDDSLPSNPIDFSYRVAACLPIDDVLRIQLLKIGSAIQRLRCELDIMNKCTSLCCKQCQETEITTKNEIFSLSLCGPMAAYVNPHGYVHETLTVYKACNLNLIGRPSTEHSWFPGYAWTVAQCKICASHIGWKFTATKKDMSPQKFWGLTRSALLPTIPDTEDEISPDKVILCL

Structure (SMILES)	Activity
C[C@@H](C(=O)Nc1ccc(Cl)c(OCCCCCCOc2cccc3c2C(=O)N(C2CCC(=O)NC2=O)C3=O)c1)[C@H]1CC[C@@H](c2ccnc3ccc(F)cc32)CC1 (stereo not given in full)	0%
C[C@@H](C(=O)Nc1ccc(OCCOCCNc2cccc3c2C(=O)N(C2CCC(=O)NC2=O)C3=O)cc1)[C@H]1CC[C@@H](c2ccnc3ccc(F)cc32)CC1 (stereo not given in full)	23%
C[C@@H](C(=O)Nc1ccc(OC2CN(CCCOCCOCCNC(=O)COc3cccc4c3C(=O)N(C3CCC(=O)NC3=O)C4=O)C2)cc1)[C@H]1CC[C@@H](c2ccnc3ccc(F)cc32)CC1 (stereo not given in full)	0%
C[C@@H](C(=O)Nc1ccc(Cl)c(OCCOCCOCCOCCOCCNC(=O)COc2cccc3c2C(=O)N(C2CCC(=O)NC2=O)C3=O)c1)[C@H]1CC[C@@H](c2ccnc3ccc(F)cc32)CC1 (stereo not given in full)	0%
C[C@@H](C(=O)Nc1ccc(Cl)c(OCCOCCOCCOc2cccc3c2C(=O)N(C2CCC(=O)NC2=O)C3=O)c1)[C@H]1CC[C@@H](c2ccnc3ccc(F)cc32)CC1 (stereo not given in full)	88%
C[C@@H](C(=O)Nc1ccc(OCCOCCOCCOCCNc2cccc3c2C(=O)N(C2CCC(=O)NC2=O)C3=O)cc1)[C@H]1CC[C@@H](c2ccnc3ccc(F)cc32)CC1 (stereo not given in full)	0%
C[C@@H](C(=O)Nc1ccc(OC2CN(C(=O)CCOCCOCCNc3cccc4c3C(=O)N(C3CCC(=O)NC3=O)C4=O)C2)cc1)[C@H]1CC[C@@H](c2ccnc3ccc(F)cc32)CC1 (stereo not given in full)	94%
C[C@@H](C(=O)Nc1ccc(OC2CCN(C(=O)CCOCCOc3cccc4c3C(=O)N(C3CCC(=O)NC3=O)C4=O)CC2)cc1)[C@H]1CC[C@@H](c2ccnc3ccc(F)cc32)CC1 (stereo not given in full)	45%
C[C@@H](C(=O)Nc1ccc(Cl)c(OCCCCCCCCCNC(=O)COc2cccc3c2C(=O)N(C2CCC(=O)NC2=O)C3=O)c1)[C@H]1CC[C@@H](c2ccnc3ccc(F)cc32)CC1 (stereo not given in full)	0%
C[C@@H](C(=O)Nc1ccc(OCCCCCCCCCCNc2cccc3c2C(=O)N(C2CCC(=O)NC2=O)C3=O)cc1)[C@H]1CC[C@@H](c2ccnc3ccc(F)cc32)CC1 (stereo not given in full)	0%
C[C@@H](C(=O)Nc1ccc(OCCOCCOCCOCCOc2cccc3c2C(=O)N(C2CCC(=O)NC2=O)C3=O)cc1)[C@H]1CC[C@@H](c2ccnc3ccc(F)cc32)CC1 (stereo not given in full)	0%
C[C@@H](C(=O)Nc1ccc(OCCCCCCCNC(=O)COc2cccc3c2C(=O)N(C2CCC(=O)NC2=O)C3=O)cc1)[C@H]1CC[C@@H](c2ccnc3ccc(F)cc32)CC1 (stereo not given in full)	0%
C[C@@H](C(=O)Nc1ccc(Cl)c(OCCCCCCCCCOc2cccc3c2C(=O)N(C2CCC(=O)NC2=O)C3=O)c1)[C@H]1CC[C@@H](c2ccnc3ccc(F)cc32)CC1 (stereo not given in full)	16%
C[C@@H](C(=O)Nc1ccc(OC2CN(C(=O)CCOCCNC(=O)COc3cccc4c3C(=O)N(C3CCC(=O)NC3=O)C4=O)C2)cc1)[C@H]1CC[C@@H](c2ccnc3ccc(F)cc32)CC1 (stereo not given in full)	86%
C[C@@H](C(=O)Nc1ccc(Cl)c(OCCCNC(=O)COc2cccc3c2C(=O)N(C2CCC(=O)NC2=O)C3=O)c1)[C@H]1CC[C@@H](c2ccnc3ccc(F)cc32)CC1 (stereo not given in full)	67%
C[C@@H](C(=O)Nc1ccc(Cl)c(OCCCNc2cccc3c2C(=O)N(C2CCC(=O)NC2=O)C3=O)c1)[C@H]1CC[C@@H](c2ccnc3ccc(F)cc32)CC1 (stereo not given in full)	36%
C[C@@H](C(=O)Nc1ccc(Cl)c(OCCOCCOCCOCCOCCOCCNc2cccc3c2C(=O)N(C2CCC(=O)NC2=O)C3=O)c1)[C@H]1CC[C@@H](c2ccnc3ccc(F)cc32)CC1 (stereo not given in full)	0%
C[C@@H](C(=O)Nc1ccc(Cl)c(OCCOCCOCCOCCNC(=O)COc2cccc3c2C(=O)N(C2CCC(=O)NC2=O)C3=O)c1)[C@H]1CC[C@@H](c2ccnc3ccc(F)cc32)CC1 (stereo not given in full)	0%
C[C@@H](C(=O)Nc1ccc(OCCOCCOCCNC(=O)COc2cccc3c2C(=O)N(C2CCC(=O)NC2=O)C3=O)cc1)[C@H]1CC[C@@H](c2ccnc3ccc(F)cc32)CC1 (stereo not given in full)	47%
C[C@@H](C(=O)Nc1ccc(OCCOCCOCCOCCOCCOc2cccc3c2C(=O)N(C2CCC(=O)NC2=O)C3=O)cc1)[C@H]1CC[C@@H](c2ccnc3ccc(F)cc32)CC1 (stereo not given in full)	0%
C[C@@H](C(=O)Nc1ccc(OCCOCCOCCOCCOCCOCCOc2cccc3c2C(=O)N(C2CCC(=O)NC2=O)C3=O)cc1)[C@H]1CC[C@@H](c2ccnc3ccc(F)cc32)CC1 (stereo not given in full)	0%
C[C@@H](C(=O)Nc1ccc(OCCOCCOCCNc2cccc3c2C(=O)N(C2CCC(=O)NC2=O)C3=O)cc1)[C@H]1CC[C@@H](c2ccnc3ccc(F)cc32)CC1 (stereo not given in full)	77%
C[C@@H](C(=O)Nc1ccc(Cl)c(OCCOCCOCCOCCOCCOCCNC(=O)COc2cccc3c2C(=O)N(C2CCC(=O)NC2=O)C3=O)c1)[C@H]1CC[C@@H](c2ccnc3ccc(F)cc32)CC1 (stereo not given in full)	0%
C[C@@H](C(=O)Nc1ccc(Cl)c(OCCOCCOCCNc2cccc3c2C(=O)N(C2CCC(=O)NC2=O)C3=O)c1)[C@H]1CC[C@@H](c2ccnc3ccc(F)cc32)CC1 (stereo not given in full)	71%
C[C@@H](C(=O)Nc1ccc(OC2CCN(C(=O)CCOCCNc3cccc4c3C(=O)N(C3CCC(=O)NC3=O)C4=O)CC2)cc1)[C@H]1CC[C@@H](c2ccnc3ccc(F)cc32)CC1 (stereo not given in full)	33%

Structure (SMILES)	Activity
C[C@@H](C(=O)Nc1ccc(OC2CCN(C(=O)CCOCCOCCOc3cccc4c3C(=O)N(C3CCC(=O)NC3=O)C4=O)CC2)cc1)[C@H]1CC[C@@H](c2ccnc3ccc(F)cc32)CC1 (stereo not given in full)	80%
C[C@@H](C(=O)Nc1ccc(OC2CN(C(=O)CCOCCOc3cccc4c3C(=O)N(C3CCC(=O)NC3=O)C4=O)C2)cc1)[C@H]1CC[C@@H](c2ccnc3ccc(F)cc32)CC1 (stereo not given in full)	86%
C[C@@H](C(=O)Nc1ccc(OCCCCNc2cccc3c2C(=O)N(C2CCC(=O)NC2=O)C3=O)cc1)[C@H]1CC[C@@H](c2ccnc3ccc(F)cc32)CC1 (stereo not given in full)	0%
C[C@@H](C(=O)Nc1ccc(Cl)c(OCCOCCNc2cccc3c2C(=O)N(C2CCC(=O)NC2=O)C3=O)c1)[C@H]1CC[C@@H](c2ccnc3ccc(F)cc32)CC1 (stereo not given in full)	66%
C[C@@H](C(=O)Nc1ccc(OCCOCCOCCOCCOCCOCCNC(=O)COc2cccc3c2C(=O)N(C2CCC(=O)NC2=O)C3=O)cc1)[C@H]1CC[C@@H](c2ccnc3ccc(F)cc32)CC1 (stereo not given in full)	46%
C[C@@H](C(=O)Nc1ccc(OC2CCN(C(=O)CCOCCNC(=O)COc3cccc4c3C(=O)N(C3CCC(=O)NC3=O)C4=O)CC2)cc1)[C@H]1CC[C@@H](c2ccnc3ccc(F)cc32)CC1 (stereo not given in full)	38%
C[C@@H](C(=O)Nc1ccc(OCCOCCNC(=O)COc2cccc3c2C(=O)N(C2CCC(=O)NC2=O)C3=O)cc1)[C@H]1CC[C@@H](c2ccnc3ccc(F)cc32)CC1 (stereo not given in full)	48%
C[C@@H](C(=O)Nc1ccc(OCCOCCOCCOCCOCCNC(=O)COc2cccc3c2C(=O)N(C2CCC(=O)NC2=O)C3=O)cc1)[C@H]1CC[C@@H](c2ccnc3ccc(F)cc32)CC1 (stereo not given in full)	0%
C[C@@H](C(=O)Nc1ccc(Cl)c(OCCOCCOCCOCCNc2cccc3c2C(=O)N(C2CCC(=O)NC2=O)C3=O)c1)[C@H]1CC[C@@H](c2ccnc3ccc(F)cc32)CC1 (stereo not given in full)	0%
C[C@@H](C(=O)Nc1ccc(OC2CCN(CCCOCCNC(=O)COc3cccc4c3C(=O)N(C3CCC(=O)NC3=O)C4=O)CC2)cc1)[C@H]1CC[C@@H](c2ccnc3ccc(F)cc32)CC1 (stereo not given in full)	66%
C[C@@H](C(=O)Nc1ccc(Cl)c(OCCCCCCNc2cccc3c2C(=O)N(C2CCC(=O)NC2=O)C3=O)c1)[C@H]1CC[C@@H](c2ccnc3ccc(F)cc32)CC1 (stereo not given in full)	0%
C[C@@H](C(=O)Nc1ccc(OC2CCN(C(=O)CCOCCOCCNC(=O)COc3cccc4c3C(=O)N(C3CCC(=O)NC3=O)C4=O)CC2)cc1)[C@H]1CC[C@@H](c2ccnc3ccc(F)cc32)CC1 (stereo not given in full)	81%
C[C@@H](C(=O)Nc1ccc(Cl)c(OCCCCCCCCCNc2cccc3c2C(=O)N(C2CCC(=O)NC2=O)C3=O)c1)[C@H]1CC[C@@H](c2ccnc3ccc(F)cc32)CC1 (stereo not given in full)	0%
C[C@@H](C(=O)Nc1ccc(OC2CN(C(=O)CCOCCOCCNC(=O)COc3cccc4c3C(=O)N(C3CCC(=O)NC3=O)C4=O)C2)cc1)[C@H]1CC[C@@H](c2ccnc3ccc(F)cc32)CC1 (stereo not given in full)	9%
C[C@@H](C(=O)Nc1ccc(OCCCCOc2cccc3c2C(=O)N(C2CCC(=O)NC2=O)C3=O)cc1)[C@H]1CC[C@@H](c2ccnc3ccc(F)cc32)CC1 (stereo not given in full)	0%
C[C@@H](C(=O)Nc1ccc(Cl)c(OCCOCCNC(=O)COc2cccc3c2C(=O)N(C2CCC(=O)NC2=O)C3=O)c1)[C@H]1CC[C@@H](c2ccnc3ccc(F)cc32)CC1 (stereo not given in full)	8%
C[C@@H](C(=O)Nc1ccc(Cl)c(OCCOCCOc2cccc3c2C(=O)N(C2CCC(=O)NC2=O)C3=O)c1)[C@H]1CC[C@@H](c2ccnc3ccc(F)cc32)CC1 (stereo not given in full)	6%
C[C@@H](C(=O)Nc1ccc(Cl)c(OCCCOc2cccc3c2C(=O)N(C2CCC(=O)NC2=O)C3=O)c1)[C@H]1CC[C@@H](c2ccnc3ccc(F)cc32)CC1 (stereo not given in full)	49%
C[C@@H](C(=O)Nc1ccc(OCCOCCOCCOc2cccc3c2C(=O)N(C2CCC(=O)NC2=O)C3=O)cc1)[C@H]1CC[C@@H](c2ccnc3ccc(F)cc32)CC1 (stereo not given in full)	94%
C[C@@H](C(=O)Nc1ccc(Cl)c(OCCOCCOCCOCCOCCOc2cccc3c2C(=O)N(C2CCC(=O)NC2=O)C3=O)c1)[C@H]1CC[C@@H](c2ccnc3ccc(F)cc32)CC1 (stereo not given in full)	0%
C[C@@H](C(=O)Nc1ccc(OCCOCCOCCOCCOCCOCCNc2cccc3c2C(=O)N(C2CCC(=O)NC2=O)C3=O)cc1)[C@H]1CC[C@@H](c2ccnc3ccc(F)cc32)CC1 (stereo not given in full)	0%
C[C@@H](C(=O)Nc1ccc(OC2CN(C(=O)CCOCCOCCOc3cccc4c3C(=O)N(C3CCC(=O)NC3=O)C4=O)C2)cc1)[C@H]1CC[C@@H](c2ccnc3ccc(F)cc32)CC1 (stereo not given in full)	74%
C[C@@H](C(=O)Nc1ccc(Cl)c(OCCOCCOCCOCCOCCOCCOc2cccc3c2C(=O)N(C2CCC(=O)NC2=O)C3=O)c1)[C@H]1CC[C@@H](c2ccnc3ccc(F)cc32)CC1 (stereo not given in full)	0%
C[C@@H](C(=O)Nc1ccc(OC2CN(C(=O)CCOCCNc3cccc4c3C(=O)N(C3CCC(=O)NC3=O)C4=O)C2)cc1)[C@H]1CC[C@@H](c2ccnc3ccc(F)cc32)CC1 (stereo not given in full)	90%
C[C@@H](C(=O)Nc1ccc(Cl)c(OCCOCCOCCOCCOCCNc2cccc3c2C(=O)N(C2CCC(=O)NC2=O)C3=O)c1)[C@H]1CC[C@@H](c2ccnc3ccc(F)cc32)CC1 (stereo not given in full)	0%
